# Measured values published in the RNAGym collection of RNA variant scans (doi:10.1126/science.aae0568).
# Fewer inactive variants are shown than the library holds.
# B1: tRNA (parent)
# chain: GUUCCGUUGGCGUAAUGGUAACGCGUCUCCCUCCUAAGGAGAAGACUGCGGGUUCGAGUCCCGUACGGAACG
# Variants of: B1
# Assay: yeast fitness relative to wild type (ratio to wild type); higher = fitter; tRNA-Arg(CCU), competitive growth, 37 C, YPD
# In short: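 For this measurement, the tRNA-Arg(CCU) gene was varied by chemical synthesis at a 3% per-site mutation rate across 69 sites, and each variant was placed at the native genomic locus in Saccharomyces cerevisiae. The pooled strains went through a 24-hour competition in YPD at 37°C in six parallel replicates, with amplicons from start and end populations read by 100-nucleotide paired-end sequencing. Darwinian fitness relative to wild type followed from the change in each genotype's frequency. Genotypes needed ≥ 100 starting reads, and estimates < 0.5 were set to 0.5.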
row,Variant,yeast fitness
1,GGUCCGUUGGCGUAAUGGUAACGAGUCUCCCUCCUAAGGAGAAGAAUGCGGGUUCGAGUCCCGUACGGACCG [U2G C24A C46A A70C],1.01
2,GGUCCGUUGGCGUAAUGGUAACGCGUAUCCCUCGUAAGGAGAAGACUGCGGGUUCGAGUCCCGUGCGGAACG [U2G C27A C34G A65G],≤ 0.5
3,GGUCCGUUGGCGUAAUGGUAACGCGUCUGCCUCCUAAGGAGAAGACCGCGGGUUCGAGUCCCGUACGGAACG [U2G C29G U47C],0.557
4,GGUCCGUUGGCGUAAUGGUAACGCGUCUCCCUCUCAAGGAGAAGACUGCGGGUUCGAGUCCCGUACGGAACG [U2G C34U U35C],≤ 0.5
5,GGUCCGUUGGCGUAAUGGUAACGCGUCUCCCUCCUAAGGAGAAGACUGUGGGUUCGAGUCCCGUAUGGAACG [U2G C49U C66U],0.606
6,GGUCCAUUGGCGUAAUGGUAACGCGUUUCCCUCCUAAGCAGAAGACUGCGGGUUCGAGUCCCGUACGGAACG [U2G G6A C27U G39C],≤ 0.5
7,GGUCCGUUGGCGUAAUGGUAACGCGUCUCUCUCCUAAGGAGAAGACUGCGGGUUCGACUCCCCUACGGAACG [U2G C30U G58C G63C],0.618
8,GGUCCGUUGGCGUAAUGGUAACGCGUCUCCCUCCUAAGGAGAAGACUGCGGGUUCGAGUUCCGUACGGAACG [U2G C60U],0.782
9,GGUCCGUUGGCGUAAUGGUAACGCGUCUCCCUCUUAAGGAGAAGACUGCGGGUUCGAGUCCCGUACGGUACG [U2G C34U A69U],0.543
10,GGUCCGUUGGCGUAAUGGUAACGUGUCUCCCUCCUAAGGAGAAGACUGCGGGUUCGAGUCCCGUACGGUACG [U2G C24U A69U],0.681
11,GGUCCGUUGGCGUAAUGGUAACGCGUCUCCCUCCUAAGGAGAAGAAUGCGGGUUCGAGUCCCGUACGCAACG [U2G C46A G68C],≤ 0.5
12,GGUCCGUUGGCGUAAUGGUAAAGCGUCUCCCUCCUAAGGAGAAGACUGCGGGUUCAAGGCCCGUACGGAACG [U2G C22A G56A U59G],≤ 0.5
13,GGUCCGUUGGCGUAAUGGUAACGCGUGUCCCUCCUAAGGAGAAGACUGCGGGUUCGAGUCCCAUCCGCAACG [U2G C27G G63A A65C G68C],0.632
14,GGUCCGUUGGCGUAAUGGUAACGCGUCUCCAUCCUAAGGAGAAGACUGCGGGUUCUAGUCCCGUACAGACCG [U2G C31A G56U G67A A70C],≤ 0.5
15,GGUCCGUUGGCGUAAUGGUAACGCGUCUCCCUCCUAAGGAGAAGACUGCGGGUUCGAGUCCGGUAUGGAACG [U2G C62G C66U],≤ 0.5
16,GGUCCGUUGGCGUAAUGGUAACGCGUCUCCCUCCUAAGGAGAAGAAUGCGGGUUCCAGUCCCGUACGGAACG [U2G C46A G56C],≤ 0.5
17,GGUCCGUUGGCGUAAUGGUAACGCGUCUCCUUCCUAAGGAGAAGACUGCGGGUGCGAGUCCCGUACGGAACG [U2G C31U U54G],≤ 0.5
18,GGUCCGUUGGCGUAAUGGUAACGCGUCUCCCUCGUAAGCACAAGACUGCGGGUUCGAGUCCCGUACCGAACG [U2G C34G G39C G41C G67C],≤ 0.5
19,GGUCCGUUGGCGUAAUGGUAACGCGUCUCCCUUCUAAGGAGAAGACUGCGGGUUCGACUCCCGUACGGAUCG [U2G C33U G58C A70U],0.581

row,Variant,yeast fitness
1,GGUCCGUUGGCGUAAUGGUAACGCGUGUCCCUCCUAAGGAGAAGACUGCGGGUUCGAGUCCCGUACCGAACG [U2G C27G G67C],≤ 0.5
2,GGUCCGUUGGCGUAAUGGUAACGCGUGUCCCUCCUAAGGAGAAGACUGCGGGUUCGAGUCCCGUACUGAACG [U2G C27G G67U],≤ 0.5
3,GGUCCGUUGGCGUAAUGGUAACGCGUCUCCCUUCUAAGGAGAAGACUGCGGGUUCGAGUCCCGUCCGGAACG [U2G C33U A65C],≤ 0.5
4,GGUCCGUUGGCGUAAUGGUAACGCGUUUCCCUCCUAAGGAGAAGACUGCGGGUUCGAGUCCCGUACGGAACG [U2G C27U],0.878
5,GGUCCGUUGGCGUAAUGGUAACGCGUGUCCCUCCUAAGGAGAAGACUGCGGGUUCGAGUCCCGUACGGAACG [U2G C27G],0.546
6,GGUCCGUUGGCGUAAUGGUAACGCGUCUACCUCCUAAGGUGAAGACUGCGGGUUCGAGUCCCGUACGGAACG [U2G C29A A40U],≤ 0.5
7,GGUCCGUUGGCGUAAUGGUAACGCGUCUCCGUCCUAAGGAGAAGACUGCGGGUUCGUGUACCGUACGGAACG [U2G C31G A57U C60A],≤ 0.5
8,GGUCCGUUGGCGUAAUGGUAACGCGUCUGCCUCCUAAGGAGAACACUGGGGGUUCGUGUCCCGUACGGAACG [U2G C29G G44C C49G A57U],≤ 0.5
9,GGUCCGUUGGCGUAAUGGUAACGCGUCUUCCUCCUAAGGAGAACACUGCGGGUACGAGUCCCGUACGGAACG [U2G C29U G44C U54A],0.554
10,GGUCCGUUGGCGUAAUGGUAACGCGUCUGCCUCCUAAGGAGACGACUGCGGGUUCGAGUCCCGUACGGAACG [U2G C29G A43C],0.548
11,GGUCCGUUGGCGUAAUGGUAACGCGUCUCCCUACUAAGGAGAAGACUGGGGGUUCGAGUCCCGUACGGAACG [U2G C33A C49G],≤ 0.5
12,GGUCCGUUGGCGUAAUGGUAACGCGUCUCCCUCUUCAGGAGAAGACUGCGGGUUCGAGUCCCGUACGGAACG [U2G C34U A36C],≤ 0.5
13,GGUCCGUUGGCGUAAUGGUAACGCGUCUCCGUCCUAAGCAGAAGACUGCGGGUUCGAGUACCGUACGGAACG [U2G C31G G39C C60A],≤ 0.5
14,GGUCCGUUGGCGUAAUGGUAACGCGUCUCCCUCCUAAGGAGAAGACUGCGGGUUCGAGUCCGGUACGGCACG [U2G C62G A69C],≤ 0.5
15,GGUCCGUUGGCGUAAUGGUAACGCGUCUCCCUCCUAAGGAGAAGAGUGCGGAUUCGAGUCCCGUACGGAACG [U2G C46G G52A],≤ 0.5
16,GGUCCGUUGGCGUAAUGGUAACGCGUCUCCCUCCUAAGGAGAAGACUGCGGGUUCGAGUCCCGUAUGGAACG [U2G C66U],0.858
17,GGUCCAUUGGCGUAAUGGUAACGCGUUUCCCUCCUUAGGAGAAGACUGCGGGUUCGAGUGCCGUACGGAACG [U2G G6A C27U A36U C60G],0.526
18,GGUCCGUUGGCGUAAUGGUAACGCGUCUCCCUCCUAAGGAGAAGAUUGCGGGUUCGAGUCCCGUACGGAACG [U2G C46U],1.01
19,GGUCCGUUGGCGUAAUGGUAACGCGUCUCCCUCCUAAGGAGAAGAGUGCGGGUUCGAGUCCCGUACGGAACG [U2G C46G],0.864
